Measurements of several laboratories.
Each line is one published result; the experiments were not run side by side.

`NCc1cc2c(cc1F)C(=O)N(C1CCC(=O)NC1=O)C2` (centres unmarked) gave a half-life of 2.2 h (male cynomolgus monkey, plasma; oral, 0.3 mg/kg).
`CC[C@H](C)[C@H](NC(=O)[C@@H]1CCCN1C(=O)CNC(=O)[C@H](Cc1ccccc1)NC(=O)[C@H](CC(N)=O)NC(=O)[C@H](CC(N)=O)NC(=O)[C@H](CO)NC(=O)[C@H](CO)NC(=O)[C@H](Cc1c[nH]cn1)NC(=O)[C@H](CCCNC(=N)N)NC(=O)[C@H](CC(C)C)NC(=O)[C@H](Cc1ccccc1)NC(=O)[C@H](CCC(=O)O)NC(=O)[C@H](C)NC(=O)[C@H](CC(C)C)NC(=O)[C@H](CCCNC(=N)N)NC(=O)[C@H](CCC(N)=O)NC(=O)[C@@H](NC(=O)[C@H](C)NC(=O)[C@@H]1CSSC[C@H](NC(=O)[C@H](CCCCN)NC(=O)CC[C@H](NC(=O)CCCCCCCCCCCCCCCCCCC(=O)O)C(=O)O)C(=O)N[C@@H](CC(N)=O)C(=O)N[C@@H]([C@@H](C)O)C(=O)N[C@@H](C)C(=O)N[C@@H]([C@@H](C)O)C(=O)N1)[C@@H](C)O)C(=O)N[C@@H](CC(C)C)C(=O)N1CCC[C@H]1C(=O)N1CCC[C@H]1C(=O)N[C@H](C(=O)N[C@@H](CC(N)=O)C(=O)N[C@H](C(=O)NCC(=O)N[C@@H](CO)C(=O)N[C@@H](CC(N)=O)C(=O)N[C@H](C(=O)N1CCC[C@H]1C(N)=O)[C@@H](C)O)C(C)C)[C@@H](C)O` gave a half-life of 62 h (cynomolgus monkey, plasma; subcutaneous, 20 nmol/kg, single dose).
For `C[C@H]1Oc2cc(cnc2N)-c2c(nn(C)c2C#N)CN(C)C(=O)c2ccc(F)cc21`, the Cmax was 2480 ng/mL (male Sprague-Dawley rat, plasma; oral, 50 mg/kg, single dose).
`CNS(=O)(=O)c1ccc(Nc2ncc3cc(Cl)c(=O)n(C4CCCC4)c3n2)c(C)c1` gave a bioavailability of 3% (rat, plasma; oral, 10 mg/kg).
`CC(=O)Nc1ccc(O)cc1` gave a viability of 29.1% (THLE-2; cell growth or viability, MTT; 100 µM, 72 h).
The bioavailability of `C[C@]1(O)CCCN(c2nc(Nc3ccc(S(=O)(=O)N[C@H]4CC[C@H](CN5CCN(c6ccc(C7CCC(=O)NC7=O)c(F)c6)CC5)CC4)cc3F)ncc2C(F)(F)F)C1` (some centres unmarked) is reported as 24% (rat, plasma; oral, 10 mg/kg).
With `COc1nc(-c2cccc(-c3ccccc3)c2C)ccc1CNCCNC(=O)CCCCCCCCCCC(=O)N1CCN(CCNC(=O)c2cc3c(=O)n4cccc(C)c4nc3n(CCc3cccs3)c2=N)CC1` the Cmax was 300 ng/mL (male Sprague-Dawley rat, plasma; intraperitoneal, 4 mg/kg).
`Cc1c(C)c2c(c(C)c1O)CCC(C)(COc1ccc(CC3SC(=O)NC3=O)cc1)O2` (centres unmarked) has a viability of 9% (THLE-2; cell growth or viability, MTT; 100 µM, 72 h).
